A selection: hits, their analogues and other compounds. The true share with any hit is near 4.8%.
PAFAH2 inh = inhibitors of human PAFAH2; recombinant PAFAH2, FP-rhodamine activity probe, fluorescence polarization; inhibition, % at 3.39 µM; hit rate 0.99% among 340,000;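 active = inhibition above the mean over all tested compounds plus 3 SD, cut at about 30% in these data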;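 also: inhibitors block probe labeling of enzyme so polarization drops; 0% = enzyme with DMSO and 100% = wells lacking PAFAH2 protein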
UCH37 DUB inh = inhibitors of human deubiquitinating enzyme UCH37; inhibition, % (no concentration beside the values); Q9Y5K5; purified proteasome/UCH37, Ub-AMC cleavage fluorescence; hit rate 0.33% among 330,000; AID 588478;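 active = mean inhibition over replicate wells above about 20%, limit read from the data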;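 also: 0% = compound-free wells with enzyme and 100% = wells lacking proteasome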
Target sequence (Q9Y5K5 whole entry, looked up): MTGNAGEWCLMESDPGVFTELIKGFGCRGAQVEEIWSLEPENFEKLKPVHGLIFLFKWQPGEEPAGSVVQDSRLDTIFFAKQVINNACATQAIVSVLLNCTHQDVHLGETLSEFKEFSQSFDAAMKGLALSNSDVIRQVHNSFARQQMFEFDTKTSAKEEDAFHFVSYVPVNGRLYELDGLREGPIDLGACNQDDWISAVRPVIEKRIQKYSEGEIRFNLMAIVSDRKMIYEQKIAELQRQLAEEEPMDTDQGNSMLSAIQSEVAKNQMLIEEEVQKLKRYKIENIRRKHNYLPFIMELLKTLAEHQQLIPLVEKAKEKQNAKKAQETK
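Material: human UCH37 enzyme supplied as purified proteasome complex / Amount: 0.15 nM proteasome as dispensed / Buffer or medium: pH 7.4 Tris-HCl (50 mM) with ovalbumin, ATP-MgCl2, DTT / Times: preincubation 30 min, reaction 25 min, room temperature / Technique: AMC fluorescence from Ub-AMC cleavage, excitation 355 nm, emission 460 nm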
pPAFAH FP inh = inhibitors of human plasma PAF acetylhydrolase (pPAFAH); recombinant pPAFAH, FP-rhodamine probe fluorescence polarization; Q13093; AID 463082; inhibition, % at 3.39 µM; hit rate 1.5% among 330,000;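 active = inhibition above the mean inhibition across the screen plus 3 SD, cut at about 25% in these data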;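 also: inhibitors block binding of the rhodamine activity-based probe so polarization drops; 0% = enzyme with DMSO and 100% = wells lacking pPAFAH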
PAFAH1B2 inh = blocks human PAF acetylhydrolase 1b catalytic subunit 2 | P68402 | recombinant PAFAH1B2, FP-rhodamine activity probe, fluorescence polarization | inhibition, % at 3.39 µM | hit rate 1.2% among 340,000;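 active = inhibition above the mean of all tested compounds plus 3 SD, cut at about 24% in these data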;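 also: 0% = enzyme with DMSO and 100% = wells lacking PAFAH1B2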
Target sequence (P68402 whole entry, looked up): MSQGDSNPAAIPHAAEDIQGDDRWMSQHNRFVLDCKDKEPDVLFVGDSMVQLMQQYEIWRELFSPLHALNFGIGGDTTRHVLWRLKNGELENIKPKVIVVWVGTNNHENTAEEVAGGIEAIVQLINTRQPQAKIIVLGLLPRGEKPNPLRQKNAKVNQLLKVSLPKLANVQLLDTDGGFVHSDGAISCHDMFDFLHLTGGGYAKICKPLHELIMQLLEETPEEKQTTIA
PAFAH1B3 FP inh = inhibitors of human PAFAH1B3. Q15102. recombinant PAFAH1B3, FP-rhodamine probe, fluorescence polarization. inhibition, % at 3.39 µM. hit rate 0.28% among 340,000. AID 492972;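 active = inhibition above the screen-wide average of all tested compounds plus 3 SD, cut at about 25% in these data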;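 also: 0% = enzyme with DMSO only and 100% = wells lacking PAFAH1B3 protein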
GRIN3A LBD mod = modulators (binders) of human NR3A ligand-binding domain; Tm shift relative to glycine control, % at 25 µM; hit rate 2.5% among 340,000; NR3A LBD differential scanning fluorimetry, Tm shift; 0% = protein alone, 100% = glycine-bound protein;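 active = melting temperature shift of at least 10% of the positive control shift, at one fixed dose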
pPAFAH FP conf = confirmation of human plasma PAF acetylhydrolase (pPAFAH) inhibitors | shares compounds with pPAFAH FP inh | recombinant pPAFAH, FP-Rh probe fluorescence polarization | inhibition, % at 3.39 µM | hit rate 72% among 2,300 | AID 463230;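 active = mean inhibition of the triplicate above the hit cutoff set for the earlier primary screen, cut at about 25% in these data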;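 also: 0% = enzyme with DMSO and 100% = wells lacking pPAFAH enzyme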
* = called active by the depositor.

How did NC(=O)c1ccc(-n2nnnc2SCC(=O)c2ccc(O)c(O)c2)cc1 do in these assays?
PAFAH2 inh: 14; UCH37 DUB inh: 6; pPAFAH FP inh: 37*; PAFAH1B2 inh: 5; PAFAH1B3 FP inh: 16; GRIN3A LBD mod: 1; pPAFAH FP conf: 67*

Results for CC(=O)N(CN1C(=O)c2ccccc2C1=O)c1cccc(C)c1 ?
PAFAH2 inh: -7; UCH37 DUB inh: -1; pPAFAH FP inh: 6; PAFAH1B2 inh: 3; PAFAH1B3 FP inh: 2; GRIN3A LBD mod: 4

Results for COc1ccc2nc(C=NNC(=O)[C@H](CCSC)NC(=O)OC(C)(C)C)ccc2c1 ?
UCH37 DUB inh: -304

Results for COC(=O)c1ccc(=O)c2nc3/c(=C/O)c(O)cc(=O)c3[nH]c12 ?
PAFAH2 inh: 81*; pPAFAH FP inh: 92*; PAFAH1B2 inh: 60*; PAFAH1B3 FP inh: 66*; GRIN3A LBD mod: -6; pPAFAH FP conf: 91*

What do the screens show for `CCOC(=O)C(C#N)=NNc1ccccc1C(=O)O`?
UCH37 DUB inh: 15

Results for NS(=O)(=O)c1ccc(N2CCCC2=O)c([N+](=O)[O-])c1 ?
PAFAH2 inh: 2; UCH37 DUB inh: 6; pPAFAH FP inh: 44*; PAFAH1B2 inh: 6; PAFAH1B3 FP inh: 5; GRIN3A LBD mod: -3; pPAFAH FP conf: 4

How did Cc1cc(C)cc(OCC(=O)Nc2ccc(N3CCCC3)cc2)c1 do in these assays?
PAFAH2 inh: 8; UCH37 DUB inh: 3; pPAFAH FP inh: 36*; PAFAH1B2 inh: -2; PAFAH1B3 FP inh: 3; GRIN3A LBD mod: 5; pPAFAH FP conf: 30*

How did O=C(CC1Nc2cccc3cccc(c23)NC1=O)Nc1ccccc1 (centres undefined) do in these assays?
PAFAH2 inh: 58*; UCH37 DUB inh: 2; pPAFAH FP inh: 52*; PAFAH1B2 inh: 4; PAFAH1B3 FP inh: 18; GRIN3A LBD mod: -5; pPAFAH FP conf: 12

What do the screens show for `COc1ccc(-n2cc(-c3ccccc3)c3c(NCCCN4CCOCC4)ncnc32)cc1`?
PAFAH2 inh: -8; UCH37 DUB inh: 0; pPAFAH FP inh: 35*; PAFAH1B2 inh: 4; PAFAH1B3 FP inh: -3; GRIN3A LBD mod: -4; pPAFAH FP conf: 18

How did Clc1ccc(CNc2ccc(CNc3ncn[nH]3)cc2)c(Cl)c1 do in these assays?
PAFAH2 inh: 1; UCH37 DUB inh: 2; pPAFAH FP inh: 37*; PAFAH1B2 inh: 8; PAFAH1B3 FP inh: 6; GRIN3A LBD mod: 1; pPAFAH FP conf: 20

Results for CCn1cc(C(=O)NCCc2ccc(C)cc2)c(=O)c2cc(S(=O)(=O)N(C)C)ccc21 ?
UCH37 DUB inh: 1; pPAFAH FP inh: -3; GRIN3A LBD mod: -2

What do the screens show for `Cc1cc(NC(=O)CSc2sc3c(O)cc(=O)[nH]c3c2C#N)ccc1Br`?
PAFAH2 inh: -5; UCH37 DUB inh: 2; pPAFAH FP inh: 52*; PAFAH1B2 inh: 7; PAFAH1B3 FP inh: 9; GRIN3A LBD mod: 2; pPAFAH FP conf: 27*

How did CC(C)=CCC/C(C)=C/CNC(=O)C[C@H]1C[C@H](C(=O)N2CCCCC2)[C@@]2(C)c3[nH]c4cc(CCC(=O)N(C)C)ccc4c3CCN2C1=O do in these assays?
PAFAH2 inh: 10; UCH37 DUB inh: 6; pPAFAH FP inh: 55*; PAFAH1B2 inh: 5; PAFAH1B3 FP inh: 7; GRIN3A LBD mod: 2; pPAFAH FP conf: 42*

Results for CN(C)S(=O)(=O)N1CCN(c2ccc([N+](=O)[O-])c(NC3CC3)c2)CC1 ?
PAFAH2 inh: -6; UCH37 DUB inh: 10; pPAFAH FP inh: 0; PAFAH1B2 inh: 8; PAFAH1B3 FP inh: 10; GRIN3A LBD mod: 3

Results for C/C(=N\NC(=O)c1cc(O)cc(O)c1)c1ccc(NC(=O)Cc2ccccc2)cc1 ?
PAFAH2 inh: 27; pPAFAH FP inh: 45*; PAFAH1B2 inh: 19; PAFAH1B3 FP inh: 35*; GRIN3A LBD mod: -7; pPAFAH FP conf: 15

How did CC(=NNC(=O)c1nnn(-c2nonc2N)c1-c1ccccc1)c1ccco1 do in these assays?
UCH37 DUB inh: -14

How did Cc1nn(-c2cccc(C(F)(F)F)c2)c(Cl)c1/C=N/Nc1cccc(C(=O)O)c1 do in these assays?
PAFAH2 inh: -1; pPAFAH FP inh: 35*; PAFAH1B2 inh: 6; PAFAH1B3 FP inh: 6; GRIN3A LBD mod: -1; pPAFAH FP conf: 35*

Results for O=C1CCCC2=C1C(c1ccc(Br)cc1)c1c([nH]c(=S)[nH]c1=O)N2 (centres undefined) ?
PAFAH2 inh: -6; UCH37 DUB inh: 2; pPAFAH FP inh: 2; PAFAH1B2 inh: -1; PAFAH1B3 FP inh: -4; GRIN3A LBD mod: 0

What do the screens show for `Cc1cc(O)ccc1N=Cc1c(C(F)(F)F)[nH][nH]c1=O`?
PAFAH2 inh: 27; UCH37 DUB inh: 5; pPAFAH FP inh: 74*; PAFAH1B2 inh: 16; PAFAH1B3 FP inh: 21; GRIN3A LBD mod: -1; pPAFAH FP conf: 10

How did CCN(CC)C(C(=O)Nc1ccc2c(c1)OCO2)c1ccccc1 (centres undefined) do in these assays?
PAFAH2 inh: 10; UCH37 DUB inh: 4; pPAFAH FP inh: 44*; PAFAH1B2 inh: 6; PAFAH1B3 FP inh: 6; GRIN3A LBD mod: -1; pPAFAH FP conf: 4

What do the screens show for `Cc1ccc(S(=O)(=O)NN=Cc2ccc(OCC(=O)N3CCOCC3)cc2)cc1`?
UCH37 DUB inh: 3

Results for O=C(Nc1ccc2nc(-c3ccco3)[nH]c2c1)c1ccco1 ?
PAFAH2 inh: -7; UCH37 DUB inh: 10; pPAFAH FP inh: 9; PAFAH1B2 inh: 4; PAFAH1B3 FP inh: 1; GRIN3A LBD mod: -2

Results for O=c1c2c([nH]c3ccccc13)CCCC2 ?
PAFAH2 inh: 2; UCH37 DUB inh: 2; pPAFAH FP inh: -2; PAFAH1B2 inh: 5; PAFAH1B3 FP inh: 6; GRIN3A LBD mod: 1

What do the screens show for `Cc1c(C(=O)NN=Cc2ccc(N(C)C)cc2)[nH]c2ccc(Cl)cc12`?
UCH37 DUB inh: -17

How did Cc1ccccc1NC(=O)COC(=O)C1=COCCO1 do in these assays?
PAFAH2 inh: 21; UCH37 DUB inh: 1; pPAFAH FP inh: 0; PAFAH1B2 inh: 3; PAFAH1B3 FP inh: 7; GRIN3A LBD mod: 2

Results for O=C(O)/C=C/c1ccc(S(=O)(=O)NCc2ccco2)cc1 ?
PAFAH2 inh: 0; UCH37 DUB inh: 0; pPAFAH FP inh: 2; PAFAH1B2 inh: 2; PAFAH1B3 FP inh: 5; GRIN3A LBD mod: 1

Results for O=C(CCN1C(=O)/C(=C\c2cccs2)SC1=S)Nc1ccccn1 ?
PAFAH2 inh: -1; UCH37 DUB inh: 8; pPAFAH FP inh: 4; PAFAH1B2 inh: 1; PAFAH1B3 FP inh: 4; GRIN3A LBD mod: -9

How did Cc1ccc(S(=O)(=O)N2CCC(C)CC2)cc1[N+](=O)[O-] do in these assays?
PAFAH2 inh: -10; UCH37 DUB inh: 0; PAFAH1B2 inh: 19; PAFAH1B3 FP inh: -3; GRIN3A LBD mod: 0

What do the screens show for `CCOC(=O)Cn1nc(-c2ccc(Cl)cc2)cc1N`?
PAFAH2 inh: 5; UCH37 DUB inh: 5; pPAFAH FP inh: 1; PAFAH1B2 inh: 2; PAFAH1B3 FP inh: 0; GRIN3A LBD mod: 1

Results for N#CC1=C(N)Oc2n[nH]c(-c3cccs3)c2C1c1ccsc1 (centres undefined) ?
PAFAH2 inh: 10; UCH37 DUB inh: -3; pPAFAH FP inh: 38*; PAFAH1B2 inh: 10; PAFAH1B3 FP inh: 8; GRIN3A LBD mod: -3; pPAFAH FP conf: 6

What do the screens show for `CN(C)c1ccc(NC(=NS(=O)(=O)c2cccs2)c2ccccc2)cc1`?
UCH37 DUB inh: 7
